The species named for experiment [1] is Mus musculus. Kind of experiment: Compound was tested for inhibition of mouse connective tissue cell (L) growth at a concentration of 100 uM. The format is functional. The conditions noted are these: for inhibition at 100 µM: Mus musculus. In a few lines: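 D-98 (human sternal marrow) and L (mouse connective tissue) cells were cultured with compound at 100 µM, and growth inhibition was reported as %. Procedure per earlier publication.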

Experiment [2] relates to D98 (Homo sapiens). The experiment can be described thus: Compound was tested for inhibition of human sternal marrow cell (D98) growth at a concentration of 100 uM.
For experiment [3], the species on record is Rattus norvegicus. Kind of experiment: Dose required to produce an acute inflammatory response of the algal poly saccharide carrageenan into the pleural cavity of rat. The format is functional.
In experiment [4] the test system is EL4. Kind of experiment: Inhibition of lymphocyte-mediated cytolysis at a concentration of 100 uM in [51Cr]- labelled EL4 leukemia cells. It counts as functional. Particulars: Mus musculus.
Experiment [5] relates to Rattus norvegicus. The experiment can be described thus: Dose required to produce an acute inflammatory response of the algal poly saccharide carrageenan into the pleural cavity of rat; IA is Inactive at 9 mg/kg. The format is functional, organism-based. On the set-up: dose 9 mg/kg.

Broadly, the inhibition is the change of the read-out against control, counted positive when it falls. Broadly, the ED50 is the dose that gives a 50% effect, or the effect in half of the subjects. What is called Inhibition is the change of the read-out against control, counted positive when it falls.

Activity calls are given as the source filed them. No cut-off for these calls is given here. Bounds are passed on as bounds.

With `[N-]=[N+]=Nc1nccc2c1ncn2C1O[C@H](CO)[C@@H](O)[C@H]1O` (stereo partly drawn), the inhibition at 100 µM in experiment [1] was 8%; in experiment [4] it was less than 5%. Besides, the inhibition in experiment [2] amounted to 4%. In experiment [3], this compound came in with an ED50 greater than 9 mg/kg.

In turn, `OC[C@H]1O[C@@H](n2cnc3cnccc32)[C@H](O)[C@@H]1O` (stereo in doubt; 16) [listing 1 of 2 here] yielded an inhibition in experiment [2] of 13%. The ED50 entry in experiment [5] was “inactive”.

With `OCCNc1[nH]ccc2ncnc1-2`, the figures for the inhibition at 100 µM in experiment [1] and in experiment [4] were 16% and less than 5%, respectively. In experiment [2], this compound returned an inhibition of 3%. The compound also registered an ED50 in experiment [3] greater than 9 mg/kg.

For the compound `OC[C@H]1OC(n2cnc3c(S)nccc32)[C@H](O)[C@@H]1O` (stereo partly drawn), the inhibition at 100 µM in experiment [1] is 3%; in experiment [4] it was less than 5%. In experiment [2], the inhibition is 6%. It took a dose of 9 mg/kg to reach the 50% effect level in experiment [3] (ED50).

For the compound `[N-]=[N+]=Nc1nccc2ncn([C@H]3C[C@H](O)[C@@H](CO)O3)c12`, the inhibition at 100 µM in experiment [1] was 2%; in experiment [4], less than 5%. Moreover, the inhibition in experiment [2] was found to be 14%. In addition, the ED50 in experiment [3] is greater than 9 mg/kg.

As for `c1ccc(CSc2[nH]ccc3ncnc2-3)cc1`, the inhibition at 100 µM in experiment [1] is 54%; in experiment [4], 20%. Also, in experiment [2], the inhibition came to 26%. In addition, the ED50 in experiment [3] is greater than 9 mg/kg.

In the case of `CSc1[nH]ccc2ncnc1-2`, the inhibition at 100 µM in experiment [1] was 11%; in experiment [4], less than 5%. In addition, the inhibition in experiment [2] amounted to 4%. The ED50 in experiment [3] was 9 mg/kg.

For `Sc1[nH]ccc2ncnc1-2`, the inhibition at 100 µM is 38% in experiment [1] and less than 5% in experiment [4]. Further, in experiment [2], the inhibition was found to be 26%. In addition, it took a dose of 8 mg/kg to reach the 50% effect level in experiment [3] (ED50).

Consider `CN(C)c1nccc2c1ncn2[C@H]1C[C@H](O)[C@@H](CO)O1`, for which the inhibition at 100 µM in experiment [1] is 6%; in experiment [4] it was less than 5%. Moreover, the inhibition in experiment [2] came out at 0%. Further, in experiment [3], the ED50 was greater than 9 mg/kg.

In the case of `Nc1nccc2c1ncn2[C@@H]1O[C@H](CO)[C@@H](O)[C@H]1O`, the inhibition at 100 µM turned out to be 49% in experiment [1] and 80% in experiment [4]. Moreover, the inhibition in experiment [2] is 56%. This compound also registered an ED50 in experiment [3] of 3 mg/kg.

For the compound `[O-][n+]1ccc2c(c1)ncn2C1O[C@H](CO)[C@@H](O)[C@H]1O` (stereo partly drawn), the results for the inhibition at 100 µM in experiment [1] and in experiment [4] were 3% and less than 5%, respectively. In experiment [2], this compound gave an inhibition of 5%. In addition, the ED50 entry in experiment [5] was “inactive”.

Turning to `CSc1nccc2c1ncn2[C@H]1C[C@H](O)[C@@H](CO)O1`, the inhibition at 100 µM in experiment [1] was 30%; in experiment [4], less than 5%. Besides, the inhibition in experiment [2] was determined as 36%. Besides, the ED50 in experiment [3] was greater than 9 mg/kg.

As to `[O-][n+]1ccc2c(c1)ncn2[C@H]1C[C@H](O)[C@@H](CO)O1`, the values for the inhibition at 100 µM in experiment [1] and in experiment [4] were 13% and less than 5%, respectively. Moreover, the inhibition in experiment [2] stood at 0%. For the same compound, in experiment [5], the ED50 entry is “inactive”.

With `OC[C@H]1O[C@@H](n2cnc3c(SCc4ccccc4)nccc32)C[C@@H]1O`, the inhibition at 100 µM in experiment [1] came out at 19%; in experiment [4] it was 11%. For the same compound, the inhibition in experiment [2] stood at 18%. Also, the ED50 entry in experiment [5] was “inactive”.

With `OC[C@H]1O[C@@H](n2cnc3cnccc32)[C@H](O)[C@@H]1O` (stereo in doubt; 16) [listing 2 of 2 here], the Inhibition in experiment [1] was 8%. Besides, the inhibition at 100 µM in experiment [4] was less than 5%.

Regarding `c1ccc(CNc2[nH]ccc3ncnc2-3)cc1`, the results for the inhibition at 100 µM in experiment [1] and in experiment [4] were 68% and 57%, respectively. The inhibition in experiment [2] turned out to be 75%. Moreover, the ED50 in experiment [3] worked out at 9 mg/kg.

In turn, `OC[C@H]1O[C@@H](n2cnc3cnccc32)[C@H](O)[C@@H]1O` (stereo in doubt; 17) [listing 1 of 2 here] displayed an inhibition in experiment [2] of 1%. Further, the ED50 entry in experiment [5] was “inactive”.

Turning to `[O-][n+]1ccc2[nH]cnc2c1`, the inhibition at 100 µM in experiment [1] is 1%; in experiment [4], 5%. Further, the inhibition in experiment [2] worked out at 3%. Besides, in experiment [3], the ED50 was greater than 9 mg/kg.

For `CSc1nccc2c1ncn2C1O[C@H](CO)[C@@H](O)[C@H]1O` (stereo partly drawn), the inhibition at 100 µM in experiment [1] was 40%; in experiment [4], less than 5%. The compound also had an inhibition in experiment [2] of 24%. In addition, the ED50 entry in experiment [5] is “inactive”.

`c1ccc(Nc2[nH]ccc3ncnc2-3)cc1`: the figures for the inhibition at 100 µM in experiment [1] and in experiment [4] were 34% and 26%, respectively. Moreover, the inhibition in experiment [2] turned out to be 12%. In addition, the ED50 entry in experiment [5] is “inactive”.

Consider `CC1OC(n2cnc3c(N)nccc32)CC1O` (stereo not drawn), for which the inhibition at 100 µM in experiment [1] was determined as 12%; in experiment [4], 25%. In experiment [2], the inhibition came to 3%. For the same compound, in experiment [5], the ED50 entry was “inactive”.

Take `c1cc2[nH]cnc2cn1`: the results for the inhibition at 100 µM in experiment [1] and in experiment [4] were 12% and less than 5%, respectively. In experiment [2], this compound had an inhibition of 0%. Also, the ED50 in experiment [3] was greater than 9 mg/kg.

On to `CN(C)c1nccc2c1ncn2C1O[C@H](CO)[C@@H](O)[C@H]1O` (stereo partly drawn), for which the inhibition at 100 µM in experiment [1] was found to be 14%; in experiment [4] it was 10%. Moreover, the inhibition in experiment [2] stood at 0%. In experiment [3], this compound showed an ED50 greater than 9 mg/kg.

As to `OC[C@H]1O[C@@H](n2cnc3c(NCc4ccccc4)nccc32)C[C@@H]1O`, the inhibition at 100 µM in experiment [1] is 37%; in experiment [4], 8%. In addition, the inhibition in experiment [2] is 18%. Moreover, the ED50 in experiment [3] is greater than 9 mg/kg.

For `OC[C@H]1OC(n2cnc3c(SCc4ccccc4)nccc32)[C@H](O)[C@@H]1O` (stereo partly drawn), the inhibition at 100 µM in experiment [1] amounted to 43%; in experiment [4], 30%. The compound also had an inhibition in experiment [2] of 30%. The compound further showed an ED50 in experiment [3] of 9 mg/kg.

In turn, `OC[C@H]1O[C@@H](n2cnc3cnccc32)[C@H](O)[C@@H]1O` (stereo in doubt; 17) [listing 2 of 2 here] had an Inhibition in experiment [1] of 3%.

In the case of `OC[C@H]1OC(n2cnc3c(NCc4ccccc4)nccc32)[C@H](O)[C@@H]1O` (stereo partly drawn), the inhibition at 100 µM in experiment [1] is 38%; in experiment [4], 5%. Moreover, the inhibition in experiment [2] worked out at 32%. The ED50 in experiment [3] is greater than 9 mg/kg.

Take `OC[C@H]1O[C@@H](n2cnc3cnccc32)C[C@@H]1O`: the inhibition at 100 µM was 0% in experiment [1] and less than 5% in experiment [4]. The compound further had an inhibition in experiment [2] of 6%. The compound further returned an ED50 in experiment [3] greater than 9 mg/kg.

As to `Nc1nccc2c1ncn2[C@H]1C[C@H](O)[C@@H](CO)O1`, the inhibition at 100 µM in experiment [1] worked out at 0%; in experiment [4], 89%. The inhibition in experiment [2] came to 18%. Also, it took a dose of 10 mg/kg to reach the 50% effect level in experiment [3] (ED50).

Turning to `Nc1[nH]ccc2ncnc1-2`, the results for the inhibition at 100 µM in experiment [1] and in experiment [4] were 24% and less than 5%, respectively. Further, the inhibition in experiment [2] came out at 60%. Besides, it took a dose of 8 mg/kg to reach the 50% effect level in experiment [3] (ED50).

Consider `Clc1[nH]ccc2ncnc1-2`, for which the inhibition at 100 µM was 29% in experiment [1] and less than 5% in experiment [4]. The compound also showed an inhibition in experiment [2] of 6%. The compound further gave an ED50 in experiment [3] greater than 9 mg/kg.

As for `CN(C)c1[nH]ccc2ncnc1-2`, the inhibition at 100 µM is 21% in experiment [1] and 25% in experiment [4]. In addition, the inhibition in experiment [2] is 8%. For the same compound, the ED50 in experiment [3] is 9 mg/kg.

For the compound `OC[C@H]1OC(n2cnc3c(Nc4ccccc4)nccc32)[C@H](O)[C@@H]1O` (stereo partly drawn), the figures for the inhibition at 100 µM in experiment [1] and in experiment [4] were 18% and 10%, respectively. The same compound had an inhibition in experiment [2] of 4%. The same compound gave an ED50 in experiment [3] greater than 9 mg/kg.

The record behind these values is ChEMBL document CHEMBL1123202, “Imidazo[4,5-c]pyridines (3-deazapurines) and their nucleosides as immunosuppressive and antiinflammatory agents” (1986).
